Measurements from ChEMBL document CHEMBL1129071, “Probes for narcotic receptor-mediated phenomena. 21. Novel derivatives of 3-(1,2,3,4,5,11-hexahydro-3-methyl-2,6-methano-6H-azocino[4,5-b]indol- 6-yl)-phenols with improved delta opioid receptor selectivity” (J Med Chem, 1996).

Legend:
[1] = target: Mu-type opioid receptor (Cavia porcellus, UniProt P97266); assay: Agonistic activity for Opioid receptor mu 1 as inhibitory activity towards electrically stimulated guinea pig ileum; assay type: functional, tissue-based
Summary of the method: (§1)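 Electrically stimulated smooth muscle bioassay. Guinea pig ileum longitudinal muscle-myenteric plexus strips come from male Hartley guinea pigs (250–500 g); vas deferens from male ICR mice (25–40 g). Tissues sit in 37 °C oxygenated Krebs bicarbonate (Mg-free for MVD) at 1 g tension (0.5 g MVD). Stimulation is 0.1 Hz, 0.4 ms pulses (2 ms MVD), supramaximal voltage.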

[2] = target: Delta-type opioid receptor (Mus musculus, UniProt P32300); assay: Agonistic activity towards Opioid receptor delta 1 as inhibitory activity towards electrically stimulated mouse vas deferens; assay type: functional, tissue-based; summary of the method: as §1
[3] = target: Delta-type opioid receptor (Rattus norvegicus, UniProt P33533); assay: Inhibition of [3H]- DADLE binding to Rat brain Opioid receptor delta 1
[4] = Relative affinity for mouse vas deferens (delta receptor) and guinea pig ileum (mu receptor); assay type: tissue-based
Summary of the method: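 GPI/MVD IC50 ratio from the electrically stimulated guinea pig ileum and mouse vas deferens bioassays. Both tissues are stimulated at 0.1 Hz and supramaximal voltage, with cumulative agonist dosing.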

[5] = target: T1, Mu-type opioid receptor (Rattus norvegicus, UniProt P33535); assay: Compound was evaluated for Inhibition of Radio Ligand binding of [3H]- DAMGO at Rat brain Opioid receptor mu 1 binding site
Summary of the method: (§2)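 Rat brain membranes labeled with [3H]DAMGO (1–3 nM), incubated 4 h at 25 °C in 50 mM Tris-HCl pH 7.4 with protease inhibitor cocktail. Nonspecific binding defined by 20 µM levallorphan. Displacement uses 8–10 test concentrations, run twice, diluted in 10 mM Tris pH 7.4 with 1 mg/mL BSA from 1 mM stocks containing 10% DMSO. IC50 and slope factor from curve fitting.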

[6] = target: Kappa-type opioid receptor (Cavia porcellus, UniProt P41144); assay: Inhibition of [3H]- U69,593 binding to Guinea pig Opioid receptor kappa 1
[7] = target: T1, Mu-type opioid receptor; assay: Inhibition of [3H]- DAMGO binding to Rat brain Opioid receptor mu 1; summary of the method: as §2
[8] = Relative affinity for […] opioid receptors
[9] = target: Mu-type opioid receptor (Cavia porcellus) (UniProt P97266); assay: Agonistic activity (30 uM) towards mu opioid receptor was determined by evaluating the inhibitory activity towards electrically stimulated guinea pig ileum; assay type: functional, tissue-based; summary of the method: as §1
[10] = target: Delta-type opioid receptor (Mus musculus) (UniProt P32300); assay: Agonistic activity towards Opioid receptor delta 1 was determined by evaluating the inhibitory activity towards electrically stimulated mouse vas deferens; assay type: functional, tissue-based; conditions: concentration not given here; summary of the method: as §1
Chain of Delta-type opioid receptor (Mus musculus) (P32300 whole entry): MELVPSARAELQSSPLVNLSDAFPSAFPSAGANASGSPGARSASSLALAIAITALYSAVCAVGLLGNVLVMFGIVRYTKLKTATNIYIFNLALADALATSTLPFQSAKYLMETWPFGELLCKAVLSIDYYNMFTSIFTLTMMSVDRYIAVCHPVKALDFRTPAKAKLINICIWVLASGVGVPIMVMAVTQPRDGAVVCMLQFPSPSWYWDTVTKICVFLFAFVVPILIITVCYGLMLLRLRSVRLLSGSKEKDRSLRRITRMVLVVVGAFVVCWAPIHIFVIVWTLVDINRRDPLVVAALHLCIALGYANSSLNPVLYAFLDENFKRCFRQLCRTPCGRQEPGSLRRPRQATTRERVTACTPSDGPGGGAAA

Chain of Delta-type opioid receptor (Mus musculus, UniProt P32300) (P32300 whole entry): as above
Chain of Kappa-type opioid receptor (P41144 whole entry): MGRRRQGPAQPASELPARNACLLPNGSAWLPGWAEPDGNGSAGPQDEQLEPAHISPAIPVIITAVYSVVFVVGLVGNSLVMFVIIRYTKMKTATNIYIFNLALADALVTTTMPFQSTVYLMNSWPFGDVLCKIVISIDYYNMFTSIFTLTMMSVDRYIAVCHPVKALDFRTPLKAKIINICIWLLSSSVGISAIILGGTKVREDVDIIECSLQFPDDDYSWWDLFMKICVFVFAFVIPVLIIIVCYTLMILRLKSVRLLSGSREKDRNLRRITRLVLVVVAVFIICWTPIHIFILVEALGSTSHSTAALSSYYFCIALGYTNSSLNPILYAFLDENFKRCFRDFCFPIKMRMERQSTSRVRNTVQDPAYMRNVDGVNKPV
Chain of Mu-type opioid receptor (Cavia porcellus, UniProt P97266) (P97266 whole entry): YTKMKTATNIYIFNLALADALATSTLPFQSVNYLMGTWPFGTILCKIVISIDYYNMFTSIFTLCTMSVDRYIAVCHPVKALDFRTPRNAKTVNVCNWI
T1 sequence (P33535 whole entry): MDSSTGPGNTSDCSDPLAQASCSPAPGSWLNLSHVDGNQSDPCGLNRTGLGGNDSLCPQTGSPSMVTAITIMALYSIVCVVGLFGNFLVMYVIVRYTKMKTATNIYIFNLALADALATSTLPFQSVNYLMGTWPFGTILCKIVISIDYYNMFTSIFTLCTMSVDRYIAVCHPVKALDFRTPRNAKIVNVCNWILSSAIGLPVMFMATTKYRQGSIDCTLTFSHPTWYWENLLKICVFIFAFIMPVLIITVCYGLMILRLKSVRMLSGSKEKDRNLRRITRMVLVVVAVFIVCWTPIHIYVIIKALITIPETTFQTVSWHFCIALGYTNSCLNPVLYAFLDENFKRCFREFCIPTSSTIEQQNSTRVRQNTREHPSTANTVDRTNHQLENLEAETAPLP
Chain of Delta-type opioid receptor (Rattus norvegicus, UniProt P33533) (P33533 whole entry): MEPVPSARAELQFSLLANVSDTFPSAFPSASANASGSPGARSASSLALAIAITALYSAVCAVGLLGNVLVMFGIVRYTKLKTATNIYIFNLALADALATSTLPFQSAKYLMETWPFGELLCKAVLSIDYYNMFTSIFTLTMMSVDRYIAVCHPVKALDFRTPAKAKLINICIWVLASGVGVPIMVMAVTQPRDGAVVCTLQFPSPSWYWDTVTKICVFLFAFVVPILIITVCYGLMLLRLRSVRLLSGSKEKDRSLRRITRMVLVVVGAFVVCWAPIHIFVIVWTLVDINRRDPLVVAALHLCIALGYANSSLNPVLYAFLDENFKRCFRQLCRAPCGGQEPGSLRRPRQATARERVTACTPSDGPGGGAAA
Chain of Mu-type opioid receptor (Cavia porcellus) (P97266 whole entry): as the sequence (P97266 whole entry) above

CN1CC[C@]2(c3cccc(O)c3)C[C@H]1Cc1[nH]c3ccccc3c12
IC50 [1]: 2350 nM
IC50 [2]: 393 nM
IC50 [3]: 5.6 nM
Ratio [4]: 6
IC50 [5]: 14.2 nM

COc1ccc2c3c([nH]c2c1)C[C@@H]1C[C@@]3(c2cccc(O)c2)CCN1C
IC50 [6]: 1160 nM
IC50 [7]: 66.4 nM
Ratio [8]: 314
IC50 [2]: 49 nM
IC50 [3]: 3.7 nM
Ratio [4]: > 612
inhibition [9]: 38%

CN1CCC2(c3cccc(O)c3)CC(=O)CC1C2 (stereo not given)
Ratio [8]: 4.46

COc1cccc2c3c([nH]c12)CC1CC3(c2cccc(O)c2)CCN1C (racemic) [listing 1 of 2 here]
IC50 [6]: 3960 nM
IC50 [1]: 1950 nM
IC50 [7]: 28.8 nM
IC50 [2]: 270 nM
IC50 [3]: 8.7 nM

CN1CCC2(c3ccccc3)CC1Cc1[nH]c3ccccc3c12 (racemic)
IC50 [6]: > 10000 nM
Ratio [8]: 5.08
IC50 [3]: 1970 nM

COc1ccc2c3c([nH]c2c1)CC1CC3(c2cccc(O)c2)CCN1C (racemic)
IC50 [6]: > 1000 nM
IC50 [1]: 862 nM
IC50 [7]: 48.4 nM
Ratio [8]: > 159
IC50 [2]: 118 nM
IC50 [3]: 6.3 nM
Ratio [4]: 7.3

COc1ccc2[nH]c3c(c2c1)C1(c2cccc(O)c2)CCN(C)C(C3)C1 (racemic) [listing 1 of 2 here]
IC50 [6]: > 1000 nM
IC50 [1]: 6770 nM
IC50 [7]: 24.2 nM
IC50 [2]: 4370 nM
IC50 [3]: 90.1 nM

CN1CCC2(c3cccc(O)c3)CC(=O)CC1C2 (racemic)
Ratio [8]: 2.81

COc1ccc2[nH]c3c(c2c1)C1(c2cccc(O)c2)CCN(C)C(C3)C1 (racemic) [listing 2 of 2 here]
Ratio [8]: 11.1
Ratio [4]: 1.5

COc1cccc2c3c([nH]c12)CC1CC3(c2cccc(O)c2)CCN1C (racemic) [listing 2 of 2 here]
Ratio [8]: 455
Ratio [4]: 7.2

COc1cccc2c3c([nH]c12)CC1CC3(c2cccc(O)c2)CCN1C (single isomer, unassigned; (-)) [listing 1 of 2 here]
IC50 [6]: 1770 nM
IC50 [1]: 2890 nM
IC50 [7]: 29.4 nM
IC50 [2]: 165 nM
IC50 [3]: 4.4 nM

COc1cccc2c3c([nH]c12)CC1CC3(c2cccc(O)c2)CCN1C (single isomer, unassigned; (-)) [listing 2 of 2 here]
Ratio [8]: 402
Ratio [4]: 17.5

COc1ccc2[nH]c3c(c2c1)C1(c2cccc(O)c2)CCN(C)C(C3)C1 (stereo in doubt; (-)-11) [listing 1 of 2 here]
IC50 [6]: > 2500 nM
IC50 [1]: 25900 nM
IC50 [7]: 474 nM
IC50 [3]: 144 nM

COc1ccc2[nH]c3c(c2c1)C1(c2cccc(O)c2)CCN(C)C(C3)C1 (stereo in doubt; (-)-11) [listing 2 of 2 here]
Ratio [8]: 17.4
inhibition [10]: 0%

CC(C)C[C@@H](NC(=O)[C@H](Cc1ccccc1)NC(=O)CNC(=O)[C@@H](C)NC(=O)[C@@H](N)Cc1ccc(O)cc1)C(=O)O [DADLE]
IC50 [6]: 4400 nM

C=CCN1C[C@H](C)N([C@H](c2ccc(C(=O)N(CC)CC)cc2)c2cccc(OC)c2)C[C@H]1C [SNC-80]
IC50 [6]: > 1000 nM
IC50 [1]: 5460 nM
IC50 [7]: 2470 nM
